Assays:
Adenosine receptor A1 = molecular target: T1, Adenosine receptor A1 (Bos taurus, UniProt P28190); test: Displacement of [3H]DPCPX from adenosine A1 receptor in bovine cerebral cortical membranes; type: cell membranes
T1 sequence (P28190 whole entry): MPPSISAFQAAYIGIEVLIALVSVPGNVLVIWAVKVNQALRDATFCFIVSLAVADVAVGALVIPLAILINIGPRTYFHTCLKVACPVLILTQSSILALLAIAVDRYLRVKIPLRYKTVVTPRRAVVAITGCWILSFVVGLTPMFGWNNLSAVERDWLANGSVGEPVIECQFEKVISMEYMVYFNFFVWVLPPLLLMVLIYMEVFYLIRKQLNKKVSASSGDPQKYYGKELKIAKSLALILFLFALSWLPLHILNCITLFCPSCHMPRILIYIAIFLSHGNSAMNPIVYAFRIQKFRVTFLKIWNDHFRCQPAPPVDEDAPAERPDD
Method in brief: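 [3H]DPCPX was displaced from A1 sites in bovine cortical membranes. Compounds were taken up in DMSO and diluted in assay buffer, with DMSO at 2% or less final. Ki used at least six concentrations across 3 orders of magnitude and was the mean ± SEM of three independent assays in triplicate.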

[1] = molecular target: Adenosine receptor A1 (Bos taurus) (UniProt P28190); test: Displacement of [3H]DPCPX from bovine adenosine A1 receptor in bovine cortical membranes
[2] = tested on: Adenosine receptor A2a (Bos taurus); test: Displacement of [3HCGS21680 from adenosine A2A receptor in bovine striatal membranes at 10 uM
[3] = molecular target: T2, Adenosine receptor A3 (Homo sapiens) (UniProt P0DMS8); test: Displacement of [125I]AB-MECA from human adenosine A3 receptor expressed in CHO cells at 10 uM
T2 sequence (whole entry): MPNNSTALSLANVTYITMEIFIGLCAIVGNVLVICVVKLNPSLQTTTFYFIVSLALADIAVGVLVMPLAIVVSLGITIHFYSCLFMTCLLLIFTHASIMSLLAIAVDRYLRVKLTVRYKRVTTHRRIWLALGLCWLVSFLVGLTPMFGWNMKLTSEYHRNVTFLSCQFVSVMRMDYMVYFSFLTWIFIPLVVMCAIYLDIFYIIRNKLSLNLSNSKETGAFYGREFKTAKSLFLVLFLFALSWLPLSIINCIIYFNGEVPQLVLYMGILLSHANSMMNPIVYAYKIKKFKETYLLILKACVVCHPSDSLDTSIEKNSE

Row | Ki (Adenosine receptor A1) | Ki [1] | inhibition [2] | inhibition [3] | SMILES
1 | 48 nM | 50.1 nM | 54% | – | O=C(OCC1CC1)c1cnc2c(cnn2CC(Cl)c2ccccc2)c1NCCc1ccccc1 (centres undefined)
2 | – | 3980 nM | – | – | Cc1nnc2nc3ccccc3n2c1O
3 | – | 79.4 nM | – | – | O=c1n(-c2ccc(Cl)cc2)nc2c(NC3CCCCC3)nc3ccccc3n12
4 | – | 10000 nM | – | – | Cc1cc(O)c2ccc(=O)[nH]c2n1
5 | 4240 nM | 3980 nM | 0% | – | COC(=O)c1cnc2c(cnn2CC(Cl)c2ccccc2)c1N1CCCC1 (centres undefined)
6 | – | 1.58 nM | – | – | COc1ccc2c(O)cc(-c3ccccc3)nc2n1
7 | – | 50.1 nM | – | – | CCOC(=O)c1cnc2c(cnn2CC(Cl)c2ccccc2)c1NCCc1ccccc1 (centres undefined)
8 | – | 501 nM | – | – | CCOC(=O)c1cnc2c(cnn2CC(Cl)c2ccccc2)c1N1CCOCC1 (centres undefined)
9 | – | 251 nM | – | – | Oc1c(-c2ccco2)nnc2nc3ccccc3n12
10 | – | 5010 nM | – | – | Cn1c(=O)ccc2c(O)cc(-c3ccccc3)nc21
11 | – | 50.1 nM | – | – | CCOc1cc(-c2ccccc2)nc2nc(Br)ccc12
12 | – | 79.4 nM | – | – | Oc1c(-c2ccccc2)nnc2nc3ccccc3n12
13 | – | 1000 nM | – | – | CCCNc1nc(SC)nc2c1cnn2CC(Cl)c1ccccc1 (centres undefined)
14 | – | 5.01 nM | – | – | Cc1ccc2c(O)cc(-c3ccc(F)cc3)nc2n1
15 | – | 63.1 nM | – | – | Cn1c2ccccc2n2c(=O)c(-c3ccccc3)nnc12
16 | – | 6.31 nM | – | – | Cc1ccc2c(O)cc(-c3ccc(N)cc3)nc2n1
17 | – | 1000 nM | – | – | Cc1ccc2c(Cl)cc(-c3ccccc3)nc2n1
18 | – | 0.631 nM | – | – | CN(C)c1ccc2c(O)cc(-c3ccccc3)nc2n1
19 | – | 6310 nM | – | – | COc1cc(-c2ccccc2)nc2nc(C)ccc12
20 | – | – | – | 2% | CCCOC(=O)c1cnc2c(cnn2CC(Cl)c2ccccc2)c1NC1CC1 (centres undefined)
21 | – | 6310 nM | – | – | CSc1nc(NC2CCCCC2)c2cnn(CC(Cl)c3ccccc3)c2n1 (centres undefined)
22 | – | 1.58 nM | – | – | O=c1n(-c2ccccc2)nc2c(NC3CCCCC3)nc3ccccc3n12
23 | – | 5.01 nM | – | – | Cc1ccc2c(O)cc(-c3ccccc3)nc2n1
24 | – | 100 nM | – | – | O=C(Nc1nc2ccccc2n2c(=O)n(-c3ccc(Cl)cc3)nc12)c1ccccc1

Row | Ki (Adenosine receptor A1) | Ki [1] | inhibition [2] | inhibition [3] | SMILES
25 | 63 nM | 63.1 nM | 4% | – | Cc1ccc(CCNc2c(C(=O)OCC3CC3)cnc3c2cnn3CC(Cl)c2ccccc2)cc1 (centres undefined)
26 | – | 10 nM | – | – | Nc1nc2ccccc2n2c(=O)n(-c3ccccc3)nc12
27 | 959 nM | 1000 nM | 20% | – | CCCCOC(=O)c1cnc2c(cnn2CC(Cl)c2ccccc2)c1NCCC (centres undefined)
28 | – | 501 nM | – | – | CCn1c(-c2ccccc2)cc(=O)c2ccc(C)nc21
29 | – | 0.794 nM | – | – | Oc1cc(-c2ccccc2)nc2nc(Br)ccc12
30 | – | 10000 nM | – | – | Cn1c2ccccc2n2c(=O)c(-c3ccc(Cl)cc3)nnc12
31 | 141 nM | 126 nM | – | – | COC(=O)c1cnc2c(cnn2CC(Cl)c2ccccc2)c1NCc1ccccc1 (centres undefined)
32 | – | 1 nM | – | – | O=c1n(-c2cccc(F)c2)nc2c(NC3CCCC3)nc3ccccc3n12
33 | 51 nM | 50.1 nM | 40% | – | CCCNc1c(C(=O)OC(C)CC)cnc2c1cnn2CC(Cl)c1ccccc1 (centres undefined)
34 | 62 nM | 63.1 nM | 46% | – | CCC(C)OC(=O)c1cnc2c(cnn2CC(Cl)c2ccccc2)c1NCCc1ccccc1 (centres undefined)
35 | – | 79.4 nM | – | – | Oc1cc(-c2ccccc2)nc2nc(NC3CCCCC3)ccc12
36 | 1080 nM | 1000 nM | 30% | – | CC(C)OC(=O)c1cnc2c(cnn2CC(Cl)c2ccccc2)c1N1CCCC1 (centres undefined)
37 | – | 316 nM | – | – | COc1ccc(-n2nc3c(N)nc4ccccc4n3c2=O)cc1
38 | – | 2000 nM | – | – | COc1ccc(-c2nnc3n(C)c4ccccc4n3c2=O)cc1
39 | – | 126 nM | – | – | CCOC(=O)c1cnc2c(cnn2CC(Cl)c2ccccc2)c1NCc1ccccc1 (centres undefined)
40 | 559 nM | 631 nM | – | – | CC(C)OC(=O)c1cnc2c(cnn2CC(Cl)c2ccccc2)c1NCc1ccccc1 (centres undefined)
41 | – | 1000 nM | – | – | O=c1c(-c2ccco2)nnc2n(Cc3ccccc3)c3ccccc3n12
42 | – | 10000 nM | – | – | Cc1nnc2n(C)c3ccccc3n2c1=O
43 | 178 nM | 200 nM | – | – | CCOC(=O)c1cnc2c(cnn2CC(Cl)c2ccccc2)c1NCCc1cccc(Cl)c1 (centres undefined)
44 | 1890 nM | 2000 nM | 45% | – | CCCCOC(=O)c1cnc2c(cnn2CC(Cl)c2ccccc2)c1N1CCCC1 (centres undefined)
45 | – | 31.6 nM | – | – | Nc1nc2ccccc2n2c(=O)n(-c3cccc(F)c3)nc12
46 | – | 15.8 nM | – | – | Cc1ccc2c(N)cc(-c3ccccc3)nc2n1
47 | – | 10000 nM | – | – | Cc1cc(O)c2ccc(N)nc2n1
48 | – | 316 nM | – | – | CCOc1ccc2c(OCC)cc(-c3ccccc3)nc2n1

Row | Ki (Adenosine receptor A1) | Ki [1] | inhibition [2] | inhibition [3] | SMILES
49 | – | 10000 nM | – | – | CSc1nc(NCCc2ccccc2)c2cnn(CC(Cl)c3ccccc3)c2n1 (centres undefined)
50 | – | 3.98 nM | – | – | Cc1cccc(-n2nc3c(NC4CCCCC4)nc4ccccc4n3c2=O)c1
51 | – | 5.01 nM | – | – | CCOc1ccc2c(O)cc(-c3ccccc3)nc2n1
52 | – | 126 nM | – | – | CCOC(=O)c1cnc2c(cnn2CC(Cl)c2ccccc2)c1NC1CC1 (centres undefined)
53 | – | 50.1 nM | – | – | CCCc1cc(O)c2ccc(C)nc2n1
54 | 1370 nM | 1260 nM | – | – | CCCOC(=O)c1cnc2c(cnn2CC(Cl)c2ccccc2)c1NCc1ccccc1 (centres undefined)
55 | – | 7940 nM | – | – | Cc1ccc2c(O)ccnc2n1
56 | – | 20 nM | – | – | Cc1cccc(-n2nc3c(N)nc4ccccc4n3c2=O)c1
57 | – | 25.1 nM | – | – | Oc1cc(-c2ccccc2)nc2nc(Oc3ccccc3)ccc12
58 | 33 nM | 31.6 nM | 25% | – | CCOC(=O)c1cnc2c(cnn2CC(Cl)c2ccccc2)c1NCCc1cccc(F)c1 (centres undefined)
59 | – | 316 nM | – | – | O=c1c(-c2ccco2)nnc2n(-c3ccccc3)c3ccccc3n12
60 | – | 50.1 nM | – | – | O=C(Nc1ccccc1)Nc1nc2ccccc2n2c(=O)n(-c3ccc(Cl)cc3)nc12
61 | 1820 nM | 2000 nM | – | – | CC(C)OC(=O)c1cnc2c(cnn2CC(Cl)c2ccccc2)c1N1CCOCC1 (centres undefined)
62 | – | 15.8 nM | – | – | Oc1cc(-c2ccccc2)nc2ncccc12
63 | – | 5.01 nM | – | – | O=c1n(-c2cccc(F)c2)nc2c(NC3CCCCC3)nc3ccccc3n12
64 | 251 nM | 251 nM | – | – | COC(=O)c1cnc2c(cnn2CC(Cl)c2ccccc2)c1NC1CC1 (centres undefined)
65 | – | 0.398 nM | – | – | O=c1n(-c2ccccc2)nc2c(NC3CCCC3)nc3ccccc3n12
66 | – | 79.4 nM | – | – | Cn1c2ccccc2n2c(=O)c(-c3cccs3)nnc12
67 | – | 20 nM | – | – | O=c1c(-c2ccccc2)nnc2n(-c3ccccc3)c3ccccc3n12
68 | – | 100 nM | – | – | CCOC(=O)c1cnc2c(cnn2CC(Cl)c2ccccc2)c1N1CCCC1 (centres undefined)
69 | – | 50.1 nM | – | – | O=c1[nH]nc2c(NCc3ccccc3)nc3ccccc3n12
70 | 41 nM | 39.8 nM | 27% | – | CC(C)OC(=O)c1cnc2c(cnn2CC(Cl)c2ccccc2)c1NCCc1ccc(Cl)cc1 (centres undefined)
71 | 44 nM | 39.8 nM | 13% | – | CC(C)OC(=O)c1cnc2c(cnn2CC(Cl)c2ccccc2)c1NCCc1ccccc1Cl (centres undefined)
72 | 2970 nM | 3160 nM | – | – | CCCOC(=O)c1cnc2c(cnn2CC(Cl)c2ccccc2)c1N1CCCC1 (centres undefined)

Row | Ki (Adenosine receptor A1) | Ki [1] | inhibition [2] | inhibition [3] | SMILES
73 | – | 31.6 nM | – | – | Cc1ccc2c(NC3CCCCC3)cc(-c3ccccc3)nc2n1
74 | – | 251 nM | – | – | Oc1ccc(-c2nnc3nc4ccccc4n3c2O)cc1
75 | 109 nM | 100 nM | 23% | – | CCCNc1c(C(=O)OCC2CC2)cnc2c1cnn2CC(Cl)c1ccccc1 (centres undefined)
76 | 2150 nM | 2000 nM | 31% | – | CCCOC(=O)c1cnc2c(cnn2CC(Cl)c2ccccc2)c1N1CCOCC1 (centres undefined)
77 | – | 1260 nM | – | – | COc1cc(-c2ccccc2)nc2c1ccc(=O)n2C
78 | – | 794 nM | – | – | Cn1c2ccccc2n2c(=O)c(-c3ccco3)nnc12
79 | – | 5.01 nM | – | – | O=c1[nH]nc2c(NCCc3ccccc3)nc3ccccc3n12
80 | 48 nM | 50.1 nM | 26% | – | Cc1ccc(CCNc2c(C(=O)OC(C)C)cnc3c2cnn3CC(Cl)c2ccccc2)cc1 (centres undefined)
81 | 197 nM | 200 nM | 33% | – | CCC(C)OC(=O)c1cnc2c(cnn2CC(Cl)c2ccccc2)c1NC1CC1 (centres undefined)
82 | – | 100 nM | – | – | Cc1ccc2c(NN)cc(-c3ccccc3)nc2n1
83 | 100 nM | 100 nM | 14% | – | CC(C)OC(=O)c1cnc2c(cnn2CC(Cl)c2ccccc2)c1NCCc1cccc(Cl)c1 (centres undefined)
84 | – | 501 nM | – | – | Oc1ccc(-c2nnc3nc4ccccc4n3c2O)cc1O
85 | – | 0.158 nM | – | – | Oc1cc(-c2ccccc2)nc2nc(Cl)ccc12
86 | 130 nM | 126 nM | – | – | CCCOC(=O)c1cnc2c(cnn2CC(Cl)c2ccccc2)c1NCCc1ccccc1 (centres undefined)
87 | 76 nM | 79.4 nM | – | – | CCOC(=O)c1cnc2c(cnn2CC(Cl)c2ccccc2)c1NCCc1ccccc1Cl (centres undefined)
88 | – | 100 nM | – | – | CCCNc1c(C(=O)OCC)cnc2c1cnn2CC(Cl)c1ccccc1 (centres undefined)
89 | – | 316 nM | – | – | CC(=O)Nc1ccc2c(O)cc(-c3ccccc3)nc2n1
90 | – | 2000 nM | – | – | COc1ccc(-c2nnc3nc4ccccc4n3c2O)cc1OC
91 | – | 251 nM | – | – | O=c1c(Cc2ccccc2)nnc2n(Cc3ccccc3)c3ccccc3n12
92 | – | 2000 nM | – | – | CCCCNc1nc(SC)nc2c1cnn2CC(Cl)c1ccccc1 (centres undefined)
93 | – | 200 nM | – | – | CCCc1cc(O)c2ccc(N)nc2n1
